Screening data as filed in PubChem BioAssay.
pPAFAH inh = inhibitors of human plasma PAF acetylhydrolase (pPAFAH); Q13093; recombinant pPAFAH, FP-rhodamine probe fluorescence polarization; inhibition, % at 3.39 µM; actives 1.5% (n = 330,000); AID 463082;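 active = inhibition above the mean inhibition across the screen plus 3 SD, cut at about 25% in these data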;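 note: inhibitors block binding of the rhodamine activity-based probe so polarization drops; 0% = enzyme with DMSO and 100% = wells lacking pPAFAH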
PAFAH1B2 FP inh = inhibitors of human PAFAH1B2; actives 1.2% (n = 340,000); inhibition, % at 3.39 µM; AID 492953; recombinant PAFAH1B2, FP-rhodamine activity probe, fluorescence polarization;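 active = inhibition above the mean of all tested compounds plus 3 SD, cut at about 24% in these data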;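 note: 0% = enzyme with DMSO and 100% = wells lacking PAFAH1B2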
Target sequence (P68402 whole entry, looked up): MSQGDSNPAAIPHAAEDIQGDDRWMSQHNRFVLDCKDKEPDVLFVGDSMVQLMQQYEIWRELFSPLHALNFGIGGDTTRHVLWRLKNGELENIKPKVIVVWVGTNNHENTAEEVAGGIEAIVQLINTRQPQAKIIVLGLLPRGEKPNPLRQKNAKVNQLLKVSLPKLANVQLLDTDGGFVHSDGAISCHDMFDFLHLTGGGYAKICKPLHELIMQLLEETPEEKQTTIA
PAFAH1B3 FP inh = PAFAH1B3 (human) inhibition; inhibition, % at 3.39 µM; recombinant PAFAH1B3, FP-rhodamine probe, fluorescence polarization; actives 0.28% (n = 340,000); Q15102;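 active = inhibition above the screen-wide average of all tested compounds plus 3 SD, cut at about 25% in these data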;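 note: 0% = enzyme with DMSO only and 100% = wells lacking PAFAH1B3 protein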
ABHD4 inh = ABHD4 (mouse) inhibition, primary FP screen. Q8VD66. purified mABHD4, FP-Rh probe fluorescence polarization. inhibition, % at 8.92 µM. actives 0.54% (n = 370,000). AID 720543;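 active = inhibition exceeding the mean over every tested compound plus 3 SD, cut at about 30% in these data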;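 note: 0% = plate median of compound wells and 100% = S159A mutant with DMSO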
Target sequence (Q8VD66 whole entry, looked up): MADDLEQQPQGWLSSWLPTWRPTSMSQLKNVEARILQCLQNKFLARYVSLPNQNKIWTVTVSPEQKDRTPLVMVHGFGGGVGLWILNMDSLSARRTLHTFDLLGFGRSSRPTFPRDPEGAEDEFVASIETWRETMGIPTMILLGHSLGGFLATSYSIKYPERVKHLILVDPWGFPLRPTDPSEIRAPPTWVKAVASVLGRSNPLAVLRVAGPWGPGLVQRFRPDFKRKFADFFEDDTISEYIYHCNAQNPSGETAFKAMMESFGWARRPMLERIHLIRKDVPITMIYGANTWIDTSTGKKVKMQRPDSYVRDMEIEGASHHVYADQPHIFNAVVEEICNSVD
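Material: mouse ABHD4 enzyme, wild type; Benchmarks: S159A mutant high control, sample median low control; Buffer or medium: HEPES pH 7.0, NaCl, Pluronic buffer; Signal: fluorescence polarization; Read-out: percent inhibition of probe binding, normalized to plate controls; Timing: pre-incubation 45 min, probe exposure 60 min, at 25 °C; Dosing: 8.92 µM, single dose.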
HTRA1 inh = inhibitors of human serine peptidase HTRA1. Q92743. recombinant HTRA1, FP-rhodamine activity-based probe, fluorescence polarization. inhibition, % at 5.96 µM. actives 0.5% (n = 340,000); in the data active = inhibition above about 36%;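 note: 0% = enzyme with DMSO and 100% = wells lacking enzyme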
PAFAH2 inh = inhibitors of human PAFAH2; recombinant PAFAH2, FP-rhodamine activity probe, fluorescence polarization; inhibition, % at 3.39 µM; actives 0.99% (n = 340,000); AID 492956;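 active = inhibition above the mean over all tested compounds plus 3 SD, cut at about 30% in these data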;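 note: inhibitors block probe labeling of enzyme so polarization drops; 0% = enzyme with DMSO and 100% = wells lacking PAFAH2 protein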
PAFAH2 FP conf = confirmation of human PAFAH2 inhibitors; shares compounds with PAFAH2 inh; recombinant PAFAH2, FP-rhodamine activity probe, fluorescence polarization; inhibition, % at 3.39 µM; actives 65% (n = 2,300);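 active = mean inhibition over three repeats above a set limit taken from the earlier primary screen, cut at about 30% in these data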;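 note: inhibitor blocks binding of rhodamine activity probe so polarization falls; 0% = enzyme with DMSO and 100% = wells lacking PAFAH2 protein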
The depositor's hits bear a star; / = not tested or not shown. In the library only some 2.8% were active in any assay of this set; here they are far more common.

SMILES	pPAFAH inh	PAFAH1B2 FP inh	PAFAH1B3 FP inh	ABHD4 inh	HTRA1 inh	PAFAH2 inh	PAFAH2 FP conf
C[C@@H](CN1CCC[C@H]1CN1C(N)=NC[C@@H]1Cc1ccccc1)N1C[C@@H](Cc2ccccc2)N(CCc2ccc(Cl)c(Cl)c2)C1=N	-2	5	0	/	20	4	/
O=C(COC(=O)c1cccc(S(=O)(=O)N2CCOCC2)c1)Nc1ncc(Cl)cc1Cl	8	3	-3	-16	8	35*	24
O=C(COC(=O)C1CC2CCCC(C1)C2=O)Nc1cccc(F)c1 (stereo unspecified)	-4	7	4	1	0	68*	69*
Cc1ccc(NS(=O)(=O)c2cc(C(=O)O)ccc2Cl)c(C)c1	6	18	2	7	1	54*	3
Cc1ccc(S(=O)(=O)N(C)C)cc1NC(=O)COC(=O)CC1CCCC1	11	3	4	0	5	32*	27
CCOC(=O)CC[C@@H]1CC[C@]2(CCCN(C(=O)C3CCCCC3)C2)O1	/	/	/	0	/	/	/
O=C(Nc1cccc(S(=O)(=O)N2CCCCC2)c1)c1ccccc1NS(=O)(=O)c1ccc(F)cc1	24	7	3	-2	-35	4	/
Clc1ccc([C@H]2OC[C@@]3(CNCc4ccccn4)CS[C@H](c4ccc(Cl)cc4)N23)cc1	/	/	/	0	/	/	/
COc1cc(OC)c(NS(=O)(=O)c2cc(C(=O)OCC(=O)NCC3CCCO3)ccc2OC)cc1Cl (stereo unspecified)	-3	9	14	-4	3	71*	52*
Cc1ccc(C(=O)OCC(=O)Nc2cc(S(C)(=O)=O)ccc2Cl)cc1S(=O)(=O)N1CCCCC1	20	-3	2	2	-11	64*	54*
Cn1c(=N)n(CC(=O)c2ccc(F)cc2)c2ccccc21	3	-3	12	-4	-4	4	/
O=c1oc(-c2ccc(Br)o2)nc2ccccc12	-6	3	10	-5	-9	60*	65*
Cc1ccc(-n2c(Cc3cccs3)nnc2SCC(=O)Nc2ccc(OCc3ccccc3)cc2)cc1	/	/	/	-22	/	/	/
COc1ccc(NC(=O)COC(=O)/C=C/c2ccc(OC)c(S(=O)(=O)N3CCOCC3)c2)cc1	2	-1	3	2	-8	62*	58*
COc1ccc(S(=O)(=O)N2CCOCC2)cc1NC(=O)Cc1c(Cl)cccc1Cl	-2	-1	-3	-2	-2	49*	45*
COc1cc(/C=C2\S/C(=N/S(=O)(=O)Cc3ccccc3)NC2=O)c([N+](=O)[O-])cc1OC	20	14	10	5	-5	10	/
COCCCN1C(=O)[C@H](CC(=O)NCc2cccc(C(F)(F)F)c2)[C@]2(C(=O)OC)CCCCC=C12	/	/	/	-2	/	/	/
O=C(COC(=O)c1cccc(S(=O)(=O)N2CCCCCC2)c1)Nc1ccccc1	/	-1	5	-10	-19	66*	60*
O=C(Nc1ccc2c(c1)Cc1ccccc1-2)NC1CCCCN(Cc2ccc(Cl)cc2)C1=O (stereo unspecified)	/	/	/	-5	/	/	/
CC(=O)c1ccc(NC(=O)COC(=O)c2c[nH]c3ccccc23)cc1	-4	-10	21	-4	-21	45*	29
COC(=O)[C@]12C[C@H](CC(=O)NCCC(C)C)C(=O)N(Cc3ccco3)C1=C[C@H](C(C)(C)C)O[C@@H]2C	/	/	/	-3	/	/	/
CC(C)N(C[C@@H]1CSCCS(=O)(=O)N1)C1CCCCC1	/	/	/	5	/	/	/
COc1ccc(NC(=O)COC(=O)c2cc3c(s2)CCC3)cc1	12	-3	4	/	-14	77*	82*
Cc1ccc(C(=O)OCC(=O)Nc2ccccc2C(F)(F)F)cc1S(=O)(=O)N1CCOCC1	8	3	1	-4	1	63*	57*
CC(C)NC(=O)N[C@H]1C[C@@H]2O[C@H](CO)CC[C@@H]2O[C@@H]1CCc1ccc(-c2ccccc2F)cc1	/	/	/	2	/	/	/
SMILES	pPAFAH inh	PAFAH1B2 FP inh	PAFAH1B3 FP inh	ABHD4 inh	HTRA1 inh	PAFAH2 inh	PAFAH2 FP conf
Fc1cccc(F)c1Cn1ccc2ccc(-c3ccc4ccn(Cc5c(F)cccc5F)c4c3)cc21	/	/	/	4	/	/	/
Nc1nc2c(ncn2[C@@H]2O[C@H](C(=O)N[C@H](Cc3ccccc3)C(=O)NC3CCCCC3)[C@@H](O)[C@H]2O)c(=O)[nH]1	/	/	/	7	/	/	/
Cc1ccccc1Nc1nc(N)nc(COC(=O)c2ccccc2)n1	2	-5	-6	1	3	4	/
C#CCN1CC(N(C)CCOC(=O)c2ccc([N+](=O)[O-])cc2)CS1(=O)=O (stereo unspecified)	/	/	/	-4	/	/	/
N/C(CC(=O)Nc1ccc(F)c(Cl)c1)=N\OC(=O)c1cccs1	-4	10	-1	-2	-5	48*	36*
O=c1c2ccccc2nc2n1CC/C2=C/N1CCN(c2cccc(C(F)(F)F)c2)CC1	18	23	21	/	27	33*	-1
O=C(COC(=O)/C=C/c1ccc(S(=O)(=O)N2CCOCC2)cc1)NCc1ccccc1	3	0	2	-1	3	49*	30*
COc1ccc(/C=C/C(=O)OCC(=O)c2ccccc2F)cc1	6	3	6	-6	-18	29	/
O=C(COC(=O)/C=C/c1ccco1)NCc1ccccc1Cl	0	7	7	-3	-7	75*	63*
COC(=O)c1ccc2c(c1O)C(=O)c1ccccc1C2=O	8	-1	12	5	10	3	/
COc1cc2c(C(F)(F)F)c(-c3ccsc3)oc(=O)c2cc1OC	8	2	7	-8	-26	59*	39*
COc1ccc(/C=C/C(=O)OCC(=O)Nc2ccc3c(c2)OCO3)cc1	8	2	-2	-3	4	70*	69*
O=C(COC(=O)c1ccc2ncsc2c1)NCc1ccccc1Cl	0	8	3	-8	-4	84*	67*
CCSc1nnc(NC(=O)CSc2c(Cl)cccc2Cl)s1	13	7	2	-7	-13	50*	42*
CCC(=O)OC1(C)C(=O)C=C2C=C(CCCC(=O)OC)OC=C2C1=O (stereo unspecified)	16	-4	3	19	12	4	/
CN(Cc1nccs1)C(=O)C1CCC(=O)N(CCCc2ccccc2)C1 (stereo unspecified)	/	-1	5	0	1	31*	20
COc1ccc(C(=O)NCC(=O)OCC(=O)NC23CC4CC(CC(C4)C2)C3)cc1	5	7	3	2	9	58*	44*
Clc1ccc(-n2c(SCc3cccc4ccccc34)nnc2-c2ccccn2)cc1	/	/	/	-7	/	/	/
COc1ccc(S(=O)(=O)N2CCCc3nc(-c4ccc(F)cc4)ccc32)cc1	/	/	/	-5	/	/	/
Cc1nnc(N/N=C/c2ccc(O)c([N+](=O)[O-])c2)[nH]c1=O	-2	4	14	4	4	-6	/
